Paper PMC10842602 (Bioorganic & medicinal chemistry, 2023)

Assays:
WT human SLACK = molecular target: T1, WT human SLACK (Homo sapiens, UniProt Q5JUK3); experiment: Tl+ flux assay in HEK-293 cells stably expressing WT human SLACK; assay type: cell-based; conditions: for IC50 / EC50: CRC; for Mode: Tl+ flux, HEK-293 cells expressing WT SLACK
T1 sequence (Q5JUK3 1-1235 isoform Q5JUK3-3): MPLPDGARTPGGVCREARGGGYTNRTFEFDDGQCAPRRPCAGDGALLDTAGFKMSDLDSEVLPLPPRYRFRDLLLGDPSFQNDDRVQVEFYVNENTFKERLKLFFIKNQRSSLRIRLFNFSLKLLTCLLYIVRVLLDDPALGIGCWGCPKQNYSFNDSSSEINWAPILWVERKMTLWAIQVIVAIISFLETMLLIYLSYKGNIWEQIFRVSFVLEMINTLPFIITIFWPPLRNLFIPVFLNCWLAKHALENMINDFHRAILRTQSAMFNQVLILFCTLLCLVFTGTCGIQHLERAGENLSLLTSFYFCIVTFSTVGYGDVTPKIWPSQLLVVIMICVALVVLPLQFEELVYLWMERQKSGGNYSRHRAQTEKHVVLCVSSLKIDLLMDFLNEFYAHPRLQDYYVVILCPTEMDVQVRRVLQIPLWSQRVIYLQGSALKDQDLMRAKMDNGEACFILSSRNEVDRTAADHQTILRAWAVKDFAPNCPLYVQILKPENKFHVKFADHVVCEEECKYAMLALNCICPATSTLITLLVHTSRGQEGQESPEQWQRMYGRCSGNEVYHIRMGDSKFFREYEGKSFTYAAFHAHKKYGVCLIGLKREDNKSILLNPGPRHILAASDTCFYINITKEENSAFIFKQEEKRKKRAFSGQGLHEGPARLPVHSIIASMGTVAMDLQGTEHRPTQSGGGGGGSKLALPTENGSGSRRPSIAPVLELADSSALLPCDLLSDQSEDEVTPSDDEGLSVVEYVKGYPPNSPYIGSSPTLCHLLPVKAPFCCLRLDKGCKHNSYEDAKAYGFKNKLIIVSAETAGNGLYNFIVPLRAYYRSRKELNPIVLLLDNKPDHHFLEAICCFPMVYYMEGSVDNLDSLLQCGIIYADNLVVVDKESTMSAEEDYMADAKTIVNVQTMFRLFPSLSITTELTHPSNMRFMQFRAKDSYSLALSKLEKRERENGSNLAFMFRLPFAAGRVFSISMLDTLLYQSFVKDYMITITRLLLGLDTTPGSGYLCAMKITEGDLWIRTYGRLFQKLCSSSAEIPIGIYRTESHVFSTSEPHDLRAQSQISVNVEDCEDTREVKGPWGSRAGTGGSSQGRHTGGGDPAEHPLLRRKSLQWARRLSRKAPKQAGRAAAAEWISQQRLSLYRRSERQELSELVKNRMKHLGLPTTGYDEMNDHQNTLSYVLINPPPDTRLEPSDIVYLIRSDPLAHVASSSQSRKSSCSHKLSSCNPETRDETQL
How it was run: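 Stably transfected HEK-293 cells expressing wild-type human SLACK; thallium flux read-out. IC50 or EC50 taken from concentration-response curves, and each compound classed as inhibitor, activator or not active. Efficacy is the response amplitude at 30 μM test compound, as a percentage of the maximum response to a reference SLACK inhibitor (for inhibitors) or loxapine (for activators).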

Maxi-K (Slo1 α1/β3) = Maxi-K (Slo1 α1/β3) (Homo sapiens, UniProt Q12791); experiment: Tl+ flux assay in HEK-293 cells expressing Maxi-K; assay type: cell-based; conditions: CRC
Sequence of Maxi-K (Slo1 α1/β3) (Q12791 whole entry, species assumed): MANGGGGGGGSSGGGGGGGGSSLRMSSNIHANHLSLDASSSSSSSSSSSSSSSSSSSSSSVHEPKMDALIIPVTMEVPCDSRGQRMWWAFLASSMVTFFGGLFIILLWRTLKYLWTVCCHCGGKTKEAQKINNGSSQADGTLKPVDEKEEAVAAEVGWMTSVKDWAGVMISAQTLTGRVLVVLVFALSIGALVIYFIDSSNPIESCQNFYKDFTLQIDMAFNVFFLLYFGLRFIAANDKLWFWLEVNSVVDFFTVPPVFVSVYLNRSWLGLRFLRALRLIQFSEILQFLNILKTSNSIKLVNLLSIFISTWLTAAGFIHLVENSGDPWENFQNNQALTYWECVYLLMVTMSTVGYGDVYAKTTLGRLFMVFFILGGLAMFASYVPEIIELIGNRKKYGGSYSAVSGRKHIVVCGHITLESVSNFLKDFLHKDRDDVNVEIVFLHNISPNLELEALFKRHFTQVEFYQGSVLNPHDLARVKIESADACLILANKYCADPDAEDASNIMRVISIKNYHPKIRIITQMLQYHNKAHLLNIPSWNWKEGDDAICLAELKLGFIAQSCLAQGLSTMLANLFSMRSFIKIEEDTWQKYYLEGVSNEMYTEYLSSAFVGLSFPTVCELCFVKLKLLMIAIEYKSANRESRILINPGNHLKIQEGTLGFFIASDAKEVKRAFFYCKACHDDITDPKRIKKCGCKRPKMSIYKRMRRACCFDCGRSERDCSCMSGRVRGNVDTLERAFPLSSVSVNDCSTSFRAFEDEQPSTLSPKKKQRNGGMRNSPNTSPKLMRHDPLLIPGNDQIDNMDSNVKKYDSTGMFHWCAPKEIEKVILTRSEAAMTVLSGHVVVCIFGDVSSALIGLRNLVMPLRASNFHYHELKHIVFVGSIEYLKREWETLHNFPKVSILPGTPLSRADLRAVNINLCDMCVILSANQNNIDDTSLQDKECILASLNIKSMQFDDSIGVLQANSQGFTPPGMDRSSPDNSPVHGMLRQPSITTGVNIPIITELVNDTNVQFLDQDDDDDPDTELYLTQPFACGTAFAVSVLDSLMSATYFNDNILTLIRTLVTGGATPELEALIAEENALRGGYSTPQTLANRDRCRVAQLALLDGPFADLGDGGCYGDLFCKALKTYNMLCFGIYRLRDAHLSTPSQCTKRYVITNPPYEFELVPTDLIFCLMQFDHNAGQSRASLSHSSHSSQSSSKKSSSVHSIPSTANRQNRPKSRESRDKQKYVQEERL
Sequence of Maxi-K (Slo1 α1/β3) (Q9NPA1 whole entry partner, species assumed): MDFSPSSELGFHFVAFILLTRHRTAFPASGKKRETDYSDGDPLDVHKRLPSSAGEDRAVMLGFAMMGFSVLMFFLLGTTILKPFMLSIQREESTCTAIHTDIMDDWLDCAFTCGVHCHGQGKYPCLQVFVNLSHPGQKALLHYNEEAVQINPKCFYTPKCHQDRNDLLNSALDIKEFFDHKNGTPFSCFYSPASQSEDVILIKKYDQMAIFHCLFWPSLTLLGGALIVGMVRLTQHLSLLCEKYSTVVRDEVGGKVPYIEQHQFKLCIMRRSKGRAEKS

[1] = IC50 for compounds of mode Inh (also cells printed Inactive)

SMILES	IC50 / EC50 (WT human SLACK; [1])	IC50 / EC50 (WT human SLACK; EC50 for compounds of mode Act) [µM]	further results
CCCCOc1ccccc1S(=O)(=O)N1CC(c2nc(-c3ccsc3)no2)C1 [Compound 28, 5-(1-((2-Butoxyphenyl)sulfonyl)azetidin-3-yl)-3-(thiophen-3-yl)-1,2,4-oxadiazole]	Inactive		Mode (WT human SLACK): Inactive
CCOc1ccccc1CN1CC(c2nc(-c3ccsc3)no2)C1 [Compound 31]		>10	
Cc1cccc(S(=O)(=O)N2CC(c3nc(-c4ccsc4)no3)C2)c1 [Compound 21, 3-(Thiophen-3-yl)-5-(1-(m-tolylsulfonyl)azetidin-3-yl)-1,2,4-oxadiazole]		>10	
O=S(=O)(c1cccn2ccnc12)N1CC(c2nc(-c3ccc(F)cc3)no2)C1 [Compound 125]		>10	
O=S(=O)(c1cccn2ncnc12)N1CC(c2nc(-c3ccc(F)cc3)no2)C1 [Compound 129]		>10	
Cc1nnc2c(S(=O)(=O)N3CC(c4nc(-c5ccc(F)cc5)no4)C3)cccn12 [Compound 133]	Inactive		Mode (WT human SLACK): Inactive
O=S(=O)(c1cccc(Cl)c1)N1CC(c2nc(-c3ccsc3)no2)C1 [Compound 15, 5-(1-((3-Chlorophenyl)sulfonyl)azetidin-3-yl)-3-(thiophen-3-yl)-1,2,4-oxadiazole]	Inactive		Mode (WT human SLACK): Inactive
Cc1nc2c(S(=O)(=O)N3CC(c4nc(-c5ccc(F)cc5)no4)C3)cccn2n1 [Compound 130]		>10	
CCOc1ccccc1S(=O)(=O)N1CC(c2cc(-c3ccc(F)cc3)n[nH]2)C1 [Compound 103]		>10	
O=S(=O)(c1cccc2ccoc12)N1CC(c2nc(-c3ccc(F)cc3)no2)C1 [Compound 120, 5-(1-(Benzofuran-7-ylsulfonyl)azetidin-3-yl)-3-(4-fluorophenyl)-1,2,4-oxadiazole]		2.3	
O=S(=O)(c1ccccc1N1CCCC1)N1CC(c2nc(-c3ccc(F)cc3)no2)C1 [Compound 117, 3-(4-Fluorophenyl)-5-(1-((2-(pyrrolidin-1-yl)phenyl)sulfonyl)azetidin-3-yl)-1,2,4-oxadiazole]	8.9 µM		
Cc1cn2cccc(S(=O)(=O)N3CC(c4nc(-c5ccc(F)cc5)no4)C3)c2n1 [Compound 126]		>10	
CCOc1ccccc1C(=O)N1CC(c2nc(-c3ccsc3)no2)C1 [Compound 33]		>10	
O=S(=O)(c1cccc(F)c1)N1CC(c2nc(-c3ccsc3)no2)C1 [Compound 12, 5-(1-((3-Fluorophenyl)sulfonyl)azetidin-3-yl)-3-(thiophen-3-yl)-1,2,4-oxadiazole]		>10	
CCOc1ccccc1S(=O)(=O)N1CC(c2cn(-c3ccc(F)cc3)nn2)C1 [Compound 95]		>10	
O=S(=O)(c1ccccc1F)N1CC(c2nc(-c3ccsc3)no2)C1 [Compound 11, 5-(1-((2-Fluorophenyl)sulfonyl)azetidin-3-yl)-3-(thiophen-3-yl)-1,2,4-oxadiazole]		4.8	
CCOc1ccccc1S(=O)(=O)N1CC(c2nc(-c3ccc(F)cc3)c[nH]2)C1 [Compound 99]		4.1	
CCOc1ccccc1OC(=O)N1CC(c2nc(-c3ccsc3)no2)C1 [Compound 36]		>10	
CCOc1ccccc1NC(=O)N1CC(c2nc(-c3ccsc3)no2)C1 [Compound 35]		>10	
CCOc1ccccc1CC(=O)N1CC(c2nc(-c3ccsc3)no2)C1 [Compound 34]		>10	

More lines, main results first:

IC50 / EC50 (WT human SLACK; [1])	IC50 / EC50 (WT human SLACK; EC50 for compounds of mode Act) [µM]	SMILES	further results
3.7 µM		CC(C)Oc1ccccc1S(=O)(=O)N1CC(c2nc(-c3ccsc3)no2)C1 [Compound 27, 5-(1-((2-Isopropoxyphenyl)sulfonyl)azetidin-3-yl)-3-(thiophen-3-yl)-1,2,4-oxadiazole]	Maxi-K (Slo1 α1/β3) IC50 (Maxi-K (Slo1 α1/β3)): inactive
8.8 µM		O=S(=O)(c1ccccc1OCC(F)(F)F)N1CC(c2nc(-c3ccc(F)cc3)no2)C1 [Compound 113, 3-(4-Fluorophenyl)-5-(1-((2-(2,2,2-trifluoroethoxy)phenyl)sulfonyl)azetidin-3-yl)-1,2,4-oxadiazole]	Maxi-K (Slo1 α1/β3) IC50 (Maxi-K (Slo1 α1/β3)): inactive
9.3 µM		O=S(=O)(c1ccccc1OCC1CCC1)N1CC(c2nc(-c3ccc(F)cc3)no2)C1 [Compound 110, 5-(1-((2-(Cyclobutylmethoxy)phenyl)sulfonyl)azetidin-3-yl)-3-(4-fluorophenyl)-1,2,4-oxadiazole]	
Inactive		CCOc1ccccc1S(=O)(=O)N1CC(c2nc(-c3ccncc3)no2)C1 [Compound 66, 5-(1-((2-Ethoxyphenyl)sulfonyl)azetidin-3-yl)-3-(pyridin-4-yl)-1,2,4-oxadiazole]	Mode (WT human SLACK): Inactive
8.0 µM		CCOc1ccccc1S(=O)(=O)N1CC(c2nc(-c3ccccc3Cl)no2)C1 [Compound 44, 3-(2-Chlorophenyl)-5-(1-((2-ethoxyphenyl)sulfonyl)azetidin-3-yl)-1,2,4-oxadiazole]	
Inactive		O=S(=O)(c1ccc(C(F)(F)F)cc1)N1CC(c2nc(-c3ccsc3)no2)C1 [Compound 19, 3-(Thiophen-3-yl)-5-(1-((4-(trifluoromethyl)phenyl)sulfonyl)azetidin-3-yl)-1,2,4-oxadiazole]	Mode (WT human SLACK): Inactive
11 µM		CCOc1ccccc1S(=O)(=O)N1CC(c2nc(-c3cccc(C(F)(F)F)c3)no2)C1 [Compound 48, 5-(1-((2-Ethoxyphenyl)sulfonyl)azetidin-3-yl)-3-(3-(trifluoromethyl)phenyl)-1,2,4-oxadiazole]	
>10 µM		CCOc1ccccc1S(=O)(=O)N1CC(c2noc(-c3ccc(F)cc3)n2)C1 [Compound 101]	
Inactive		CCOc1ccccc1S(=O)(=O)N1CC(c2nc(-c3cccnc3)no2)C1 [Compound 65, 5-(1-((2-Ethoxyphenyl)sulfonyl)azetidin-3-yl)-3-(pyridin-3-yl)-1,2,4-oxadiazole]	Mode (WT human SLACK): Inactive
	1.9	CCOc1ccccc1S(=O)(=O)N1CC(c2nc(-c3ccccc3C(F)(F)F)no2)C1 [Compound 47, 5-(1-((2-Ethoxyphenyl)sulfonyl)azetidin-3-yl)-3-(2-(trifluoromethyl)phenyl)-1,2,4-oxadiazole]	
Inactive		CCOc1ccccc1S(=O)(=O)N1CC(c2nc(-c3ncccn3)no2)C1 [Compound 68, 5-(1-((2-Ethoxyphenyl)sulfonyl)azetidin-3-yl)-3-(pyrimidin-2-yl)-1,2,4-oxadiazole]	Mode (WT human SLACK): Inactive
	>10	CCOc1ccccc1S(=O)(=O)N1CC(c2nc(-c3cccc(OC)c3)no2)C1 [Compound 54, 5-(1-((2-Ethoxyphenyl)sulfonyl)azetidin-3-yl)-3-(3-methoxyphenyl)-1,2,4-oxadiazole]	
	>10	CCOc1ccccc1S(=O)(=O)N1CC(c2nc(-c3ccccc3OC)no2)C1 [Compound 53, 5-(1-((2-Ethoxyphenyl)sulfonyl)azetidin-3-yl)-3-(2-methoxyphenyl)-1,2,4-oxadiazole]	
Inactive		CCOc1ccccc1S(=O)(=O)N1CC(c2nc(-c3cccc(F)c3)no2)C1 [Compound 42, 5-(1-((2-Ethoxyphenyl)sulfonyl)azetidin-3-yl)-3-(3-fluorophenyl)-1,2,4-oxadiazole]	Mode (WT human SLACK): Inactive
	6.0	O=S(=O)(c1ccccc1C(F)(F)F)N1CC(c2nc(-c3ccsc3)no2)C1 [Compound 17, 3-(Thiophen-3-yl)-5-(1-((2-(trifluoromethyl)phenyl)sulfonyl)azetidin-3-yl)-1,2,4-oxadiazole]	
>10 µM		CCOc1ccccc1S(=O)(=O)N1CC(c2nc(-c3ccccc3)no2)C1 [Compound 40, 5-(1-((2-Ethoxyphenyl)sulfonyl)azetidin-3-yl)-3-phenyl-1,2,4-oxadiazole]	
